Source: ChEMBL document CHEMBL1123442 (J Med Chem, 1986)
Each block holds one compound with its values, some of them ahead of it. The source made the active and inactive calls. The rule behind the calls is not given here.

Experiments:
HCT-8 = assay: In vitro for cytotoxicity against human colon tumor cells (HCT-8) in culture; format: functional, cell-based
[1] = tested on: Lewis lung carcinoma cell line; assay: Evaluated in vivo for antitumor activity against Lewis lung carcinoma; g denotes ILS of 50% could not be reached at any dose level; format: functional, organism-based; settings: Mus musculus
Procedure, shortened: (§1)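 Mice inoculated intravenously with 10^6 Lewis lung carcinoma cells, then drug intraperitoneally in 0.1 mL 30% v/v ethanol-water on days 5, 9 and 13. D50 (mg/kg per day for 50% ILS) taken from dose-response graph. ILS at optimal dose versus untreated tumor-bearing controls. Survivors counted at 40 days.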

L1210 = assay: In vitro for cytotoxicity against murine leukemia cells (L1210); format: functional, cell-based; settings: Mus musculus
[2] = tested on: Lewis lung carcinoma cell line; assay: In vivo for antitumor activity against Lewis lung carcinoma; format: functional, Mus musculus; procedure, shortened: as §1
P388 [3] = assay: In vivo for antitumor activity against P388 leukemia; format: functional, Mus musculus
Procedure, shortened: (§2)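 Mice given 10^6 P388 leukemia cells intraperitoneally, then drug intraperitoneally in 0.1 mL 30% v/v ethanol-water on days 1, 5 and 9. D50 (mg/kg per day giving 50% ILS) read from dose-response graph. ILS at optimal dose versus untreated controls. Long-term survival counted at 30 days.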

poly[d(A-T)] = assay: Binding constant relative to amsacrine (Δlog K) for DNA binding by ethidium bromide displacement; settings: Bos taurus
[4] = tested on: Lewis lung carcinoma cell line; assay: Evaluated in vivo for antitumor activity against Lewis lung carcinoma; i denotes Inactive; format: functional, organism-based; settings: Mus musculus; procedure, shortened: as §1
P388 [5] = assay: In vivo for antitumor activity against P388 leukemia.; format: functional, Mus musculus; procedure, shortened: as §2
P388 [6] = assay: Evaluated in vivo for antitumor activity against P388 leukemia; g denotes ILS of 50% could not be reached at any dose level; format: functional, organism-based; settings: Mus musculus; procedure, shortened: as §2
P388 [7] = assay: Compound was evaluated in vivo for antitumor activity against P388 leukemia; i denotes Inactive; format: functional, organism-based; settings: Mus musculus; procedure, shortened: as §2

Structure (SMILES): CNc1ccc2c(Nc3ccc(NS(C)(=O)=O)cc3NC)c3ccccc3nc2c1
IC50 (HCT-8): 810 nM
D50 [1]: ILS of 50% could not be reached
IC50 (L1210): 5.8 nM
OD [2]: 2.6 mg/kg
D50 (P388 [3]): 0.2 mg/kg
ILSmax (P388 [3]): 208%
Δlog K (poly[d(A-T)]): 7.53
ILSmax [4]: inactive
OD (P388 [5]): 2.6 mg/kg

Structure (SMILES): CNc1cc(NS(C)(=O)=O)ccc1Nc1c2ccccc2nc2ccc(Cl)cc12
IC50 (HCT-8): 2500 nM
D50 [1]: ILS of 50% could not be reached
D50 (P388 [6]): ILS of 50% could not be reached
IC50 (L1210): > 1600 nM
OD [2]: 150 mg/kg
ILSmax [4]: inactive
ILSmax (P388 [7]): inactive
OD (P388 [5]): 100 mg/kg

Structure (SMILES): CNc1cc(NS(C)(=O)=O)ccc1Nc1c2ccccc2nc2c(C)ccc(C)c12
IC50 (HCT-8): 2100 nM
D50 (P388 [6]): ILS of 50% could not be reached
IC50 (L1210): 1700 nM
Δlog K (poly[d(A-T)]): 6.18
ILSmax (P388 [7]): inactive
OD (P388 [5]): 65 mg/kg

Structure (SMILES): CNc1cc(NS(C)(=O)=O)ccc1Nc1c2ccccc2nc2c1ccc1ccccc12
IC50 (HCT-8): 400 nM
D50 [1]: ILS of 50% could not be reached
IC50 (L1210): 189 nM
OD [2]: 20 mg/kg
D50 (P388 [3]): 45 mg/kg
ILSmax (P388 [3]): 50%
Δlog K (poly[d(A-T)]): 7.46
ILSmax [4]: inactive
OD (P388 [5]): 45 mg/kg

Structure (SMILES): CNC(=O)c1cccc2c(Nc3ccc(NS(C)(=O)=O)cc3NC)c3ccc(Cl)cc3nc12
IC50 (HCT-8): 1900 nM
D50 [1]: ILS of 50% could not be reached
IC50 (L1210): 110 nM
OD [2]: 30 mg/kg
D50 (P388 [3]): 30 mg/kg
ILSmax (P388 [3]): 61%
Δlog K (poly[d(A-T)]): 6.79
ILSmax [4]: inactive
OD (P388 [5]): 45 mg/kg

Structure (SMILES): CNC(=O)c1ccc(Cl)c2c(Nc3ccc(NS(C)(=O)=O)cc3NC)c3ccccc3nc12
IC50 (HCT-8): 4800 nM
D50 (P388 [6]): ILS of 50% could not be reached
IC50 (L1210): > 1600 nM
ILSmax (P388 [3]): 38%
Δlog K (poly[d(A-T)]): 6.75
OD (P388 [5]): 150 mg/kg

Structure (SMILES): CNc1cc(NS(C)(=O)=O)ccc1Nc1c2ccccc2nc2c(C(=O)NCC(N)=O)cccc12
IC50 (HCT-8): > 104 nM
D50 [1]: ILS of 50% could not be reached
IC50 (L1210): 3500 nM
OD [2]: 45 mg/kg
D50 (P388 [3]): 45 mg/kg
ILSmax (P388 [3]): 87%
Δlog K (poly[d(A-T)]): 5.57
ILSmax [4]: inactive
OD (P388 [5]): 68 mg/kg

Structure (SMILES): CNc1cc(NS(C)(=O)=O)ccc1Nc1c2ccccc2nc2cc(NC(=O)OC)ccc12
IC50 (HCT-8): 715 nM
D50 [1]: ILS of 50% could not be reached
IC50 (L1210): 76 nM
OD [2]: 8.9 mg/kg
D50 (P388 [3]): 1.5 mg/kg
ILSmax (P388 [3]): 135%
Δlog K (poly[d(A-T)]): 7.21
ILSmax [4]: inactive
OD (P388 [5]): 13.3 mg/kg

Structure (SMILES): CNc1cc(NS(C)(=O)=O)ccc1Nc1c2ccc(Br)cc2nc2c(C)cccc12
IC50 (HCT-8): 49 nM
D50 [1]: ILS of 50% could not be reached
IC50 (L1210): 21 nM
ILSmax [2]: 34%
OD [2]: 13.3 mg/kg
D50 (P388 [3]): 7 mg/kg
ILSmax (P388 [3]): 122%
Δlog K (poly[d(A-T)]): 7.27
OD (P388 [5]): 13.3 mg/kg

Further lines, with some results ahead:

Δlog K (poly[d(A-T)]): 6.28
Structure (SMILES): CNc1cc(NS(C)(=O)=O)ccc1Nc1c2ccccc2nc2c(C(N)=O)cccc12
IC50 (HCT-8): 2800 nM
D50 [1]: ILS of 50% could not be reached
IC50 (L1210): 560 nM
OD [2]: 30 mg/kg
D50 (P388 [3]): 25 mg/kg
ILSmax (P388 [3]): 109%
ILSmax [4]: inactive
OD (P388 [5]): 45 mg/kg

Δlog K (poly[d(A-T)]): 6.72
Structure (SMILES): CNc1cc(NS(C)(=O)=O)ccc1Nc1c2ccccc2nc2cc([N+](=O)[O-])ccc12
IC50 (HCT-8): 140 nM
D50 [1]: ILS of 50% could not be reached
IC50 (L1210): 110 nM
OD [2]: 8.9 mg/kg
D50 (P388 [3]): 3 mg/kg
ILSmax (P388 [3]): 70%
ILSmax [4]: inactive
OD (P388 [5]): 5.9 mg/kg

Δlog K (poly[d(A-T)]): 6.42
Structure (SMILES): CNc1cc(NS(C)(=O)=O)ccc1Nc1c2ccccc2nc2cc(I)ccc12
IC50 (HCT-8): 79 nM
D50 [1]: ILS of 50% could not be reached
IC50 (L1210): 29 nM
OD [2]: 30 mg/kg
D50 (P388 [3]): 10 mg/kg
ILSmax (P388 [3]): 70%
ILS max [4]: inactive
OD (P388 [5]): 45 mg/kg

Δlog K (poly[d(A-T)]): 5.8
Structure (SMILES): CNc1cc(NS(C)(=O)=O)ccc1Nc1c2ccccc2nc2ccc(OC)cc12
IC50 (HCT-8): 1900 nM
D50 [1]: ILS of 50% could not be reached
D50 (P388 [6]): ILS of 50% could not be reached
IC50 (L1210): 1200 nM
OD [2]: 150 mg/kg
ILSmax (P388 [3]): 25%
ILSmax [4]: inactive
OD (P388 [5]): 100 mg/kg

Δlog K (poly[d(A-T)]): 6.37
Structure (SMILES): CNc1cc(NS(C)(=O)=O)ccc1Nc1c2ccccc2nc2c(Br)cccc12
IC50 (HCT-8): 1800 nM
D50 [1]: ILS of 50% could not be reached
D50 (P388 [6]): ILS of 50% could not be reached
IC50 (L1210): 190 nM
OD [2]: 100 mg/kg
ILSmax (P388 [3]): 35%
ILSmax [4]: inactive
OD (P388 [5]): 100 mg/kg
